Activity calls are given as the source filed them. The calls are words filed in the database; no cut-off is given here.
How the values were obtained:
[1] = target: T1, Geranylgeranyl transferase type I (Homo sapiens) (UniProt P49354+P53609); assay: Ratio of Kcat to Km for recombinant GGTase1 (unknown origin) using dansyl-GCVLL as co-substrate assessed as protein prenylation by spectrofluorometric method relative to GGPP
[2] = target: T2, Protein farnesyltransferase (Homo sapiens) (UniProt P49354+P49356); assay: Ratio of Kcat to Km for recombinant FTase (unknown origin) using dansyl-GCVLS as co-substrate assessed as protein prenylation by spectrofluorometric method relative to FPP; format: protein-complex assay
[3] = target: T2, Protein farnesyltransferase (Homo sapiens); assay: Activity at recombinant FTase (unknown origin) using dansyl-GCVLS as co-substrate assessed as protein prenylation at 5 uM incubated for 1.5 hrs by spectrofluorometric method; format: protein-complex assay
Summary of the method: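 Preliminary single-point screen: analog diphosphate 5 µM with 5 µM dansyl-GCVLS and 50 nM FTase; continuous fluorescence read at 1.5 h. Result is given as relative fluorescence increase, normalized to FPP (5 µM, 1.5 h) set to 1.0. Mean ± SD, n = 3.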

[4] = target: T1, Geranylgeranyl transferase type I (Homo sapiens); assay: Activity at recombinant GGTase1 (unknown origin) using dansyl-GCVLL as co-substrate assessed as protein prenylation at 5 uM incubated for 1.5 hrs by spectrofluorometric method
Summary of the method: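 Preliminary single-point screen: analog diphosphate 5 µM with 5 µM dansyl-GCVLL and 50 nM GGTase-I; continuous fluorescence read at 1.5 h. Result is given as relative fluorescence increase, normalized to GGPP (1.5 h) set to 1.0. Mean ± SD, n = 3.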

Homo sapiens = species on record: Homo sapiens; assay: Ratio of Kcat/Km for recombinant FTase (unknown origin) to Kcat/Km for recombinant GGTase1 (unknown origin)
[5] = test system: CC(C)=CCCCCCCCCC/C(C)=C/COP(=O)(O)OP(=O)(O)O; assay: (§1) Ratio of Kcat to Km for recombinant GGTase1 (unknown origin) using dansyl-GCVLL as co-substrate assessed as protein prenylation by spectrofluorometric method; conditions: Homo sapiens
[6] = test system: CCCCCCCCCCCC/C(C)=C/COP(=O)(O)OP(=O)(O)O; assay: as §1; conditions: Homo sapiens
[7] = test system: CCCCCCC/C(C)=C/CC/C(C)=C/COP(=O)(O)OP(=O)(O)O; assay: as §1; conditions: Homo sapiens
[8] = test system: CCCCCCCCCCC/C(C)=C/COP(=O)(O)OP(=O)(O)O; assay: as §1; conditions: Homo sapiens
[9] = test system: CC(C)=CCCCCCCCCCC/C(C)=C/COP(=O)(O)OP(=O)(O)O; assay: as §1; conditions: Homo sapiens
[10] = test system: CC(C)=CCC/C(C)=C/CC/C(C)=C/CC/C(C)=C/COP(=O)(O)OP(=O)(O)O; assay: as §1; conditions: Homo sapiens
[11] = test system: C/C(=C\COP(=O)(O)OP(=O)(O)O)CC/C=C(\C)CCCC(C)CCCC(C)C; assay: as §1; conditions: Homo sapiens
[12] = test system: CCCCCCCCC/C(C)=C/CC/C(C)=C/COP(=O)(O)OP(=O)(O)O; assay: as §1; conditions: Homo sapiens
[13] = test system: C/C(=C\CC/C(C)=C/COP(=O)(O)OP(=O)(O)O)CC/C=C(\C)CCCC(C)C; assay: as §1; conditions: Homo sapiens
[14] = test system: CCCCCCCCCCCCC/C(C)=C/COP(=O)(O)OP(=O)(O)O; assay: as §1; conditions: Homo sapiens
[15] = test system: CCCCCCCC/C(C)=C/CC/C(C)=C/COP(=O)(O)OP(=O)(O)O; assay: as §1; conditions: Homo sapiens
[16] = test system: CC(C)=CCCCCCCCCC/C(C)=C/COP(=O)(O)OP(=O)(O)O; assay: (§2) Ratio of Kcat to Km for recombinant FTase (unknown origin) using dansyl-GCVLS as co-substrate assessed as protein prenylation by spectrofluorometric method; format: protein-complex assay; conditions: Homo sapiens
[17] = test system: CCCCCCCCCCCC/C(C)=C/COP(=O)(O)OP(=O)(O)O; assay: as §2; format: protein-complex assay; conditions: Homo sapiens
[18] = test system: CCCCCCC/C(C)=C/CC/C(C)=C/COP(=O)(O)OP(=O)(O)O; assay: as §2; format: protein-complex assay; conditions: Homo sapiens
[19] = test system: CCCCCCCCCCC/C(C)=C/COP(=O)(O)OP(=O)(O)O; assay: as §2; format: protein-complex assay; conditions: Homo sapiens
[20] = test system: CC(C)=CCC/C(C)=C/CC/C(C)=C/COP(=O)(O)OP(=O)(O)O; assay: as §2; format: protein-complex assay; conditions: Homo sapiens
[21] = test system: CCCCCC/C(C)=C/CC/C(C)=C/COP(=O)(O)OP(=O)(O)O; assay: as §2; format: protein-complex assay; conditions: Homo sapiens
[22] = test system: CC(C)=CCCCCCCCCCC/C(C)=C/COP(=O)(O)OP(=O)(O)O; assay: as §2; format: protein-complex assay; conditions: Homo sapiens
[23] = test system: C/C(=C\COP(=O)(O)OP(=O)(O)O)CC/C=C(\C)CCCC(C)CCCC(C)C; assay: as §2; format: protein-complex assay; conditions: Homo sapiens
[24] = test system: CCCCCCCCC/C(C)=C/CC/C(C)=C/COP(=O)(O)OP(=O)(O)O; assay: as §2; format: protein-complex assay; conditions: Homo sapiens
[25] = test system: CCCCCCCCCCCCC/C(C)=C/COP(=O)(O)OP(=O)(O)O; assay: as §2; format: protein-complex assay; conditions: Homo sapiens
[26] = test system: CCCCCCCC/C(C)=C/CC/C(C)=C/COP(=O)(O)OP(=O)(O)O; assay: as §2; format: protein-complex assay; conditions: Homo sapiens

Ratio [1] | Ratio [2] | Activity [3] | Activity [4] | Ratio (Homo sapiens) | Molecule | other results
0.5 | 0.15 | Active | Active |  | CC(C)=CCCCCCCCCCC/C(C)=C/COP(=O)(O)OP(=O)(O)O | 
0.08 | 0.18 | Active | Active | 2 | CCCCCCCCCCC/C(C)=C/COP(=O)(O)OP(=O)(O)O | 
0.95 | 0.72 | Active | Active |  | CCCCCCCCC/C(C)=C/CC/C(C)=C/COP(=O)(O)OP(=O)(O)O | 
0.02 | 0.24 | Active | Active | 12 | CCCCCCCCCCCC/C(C)=C/COP(=O)(O)OP(=O)(O)O | 
0.03 | 0.05 | Active | Active |  | C/C(=C\COP(=O)(O)OP(=O)(O)O)CC/C=C(\C)CCCC(C)CCCC(C)C (stereo not drawn) | 
 | 0.35 | Active | Active |  | CCCCCC/C(C)=C/CC/C(C)=C/COP(=O)(O)OP(=O)(O)O | 
 |  |  |  |  | Geranylgeranyl transferase type I (Homo sapiens) (from UniProt P49354+P53609) | kcat/Km [5]: 9 ×10² /M/s; kcat/Km [6]: 8.9 ×10² /M/s; kcat/Km [7]: 3.2 ×10⁴ /M/s; kcat/Km [8]: 3.2 ×10³ /M/s; kcat/Km [9]: 1.9 ×10⁴ /M/s; kcat/Km [10]: 3.78 ×10⁴ /M/s; kcat/Km [11]: 1.2 ×10³ /M/s; kcat/Km [12]: 3.6 ×10⁴ /M/s; kcat/Km [13]: 6.3 ×10³ /M/s; kcat/Km [14]: 6.2 ×10³ /M/s; kcat/Km [15]: 2.2 ×10⁴ /M/s
0.17 |  | Active | Active |  | C/C(=C\CC/C(C)=C/COP(=O)(O)OP(=O)(O)O)CC/C=C(\C)CCCC(C)C | 
 |  |  |  |  | Protein farnesyltransferase (Homo sapiens) (from UniProt P49354+P49356) | kcat/Km [16]: 6.8 ×10³ /M/s; kcat/Km [17]: 1.1 ×10⁴ /M/s; kcat/Km [18]: 7.1 ×10³ /M/s; kcat/Km [19]: 8.3 ×10³ /M/s; kcat/Km [20]: 4.6 ×10⁴ /M/s; kcat/Km [21]: 1.6 ×10⁴ /M/s; kcat/Km [22]: 7.1 ×10³ /M/s; kcat/Km [23]: 3.5 ×10³ /M/s; kcat/Km [24]: 3.3 ×10⁴ /M/s; kcat/Km [25]: 4.1 ×10³ /M/s; kcat/Km [26]: 9.7 ×10³ /M/s
0.16 | 0.09 | Active | Active |  | CCCCCCCCCCCCC/C(C)=C/COP(=O)(O)OP(=O)(O)O | 
0.58 | 0.21 | Active | Active | 0.44 | CCCCCCCC/C(C)=C/CC/C(C)=C/COP(=O)(O)OP(=O)(O)O | 
0.02 | 0.15 | Active | Active |  | CC(C)=CCCCCCCCCC/C(C)=C/COP(=O)(O)OP(=O)(O)O | 
0.85 | 0.15 | Active | Active | 0.22 | CCCCCCC/C(C)=C/CC/C(C)=C/COP(=O)(O)OP(=O)(O)O | 

Source: ChEMBL document CHEMBL3817763, “Exploration of GGTase-I substrate requirements. Part 2: Synthesis and biochemical analysis of novel saturated geranylgeranyl diphosphate analogs” (Bioorg Med Chem Lett, 2016)
